Assay outcomes (PubChem BioAssay)
Most compounds without a hit are left out; they make up all but 3.8% or so of the library.
KCNQ1 block: inhibitors of human KCNQ1 potassium channel; CHO-K1 KCNQ1, FluxOR thallium flux fluorescence; stronger effect = higher value; B-score at 10 µM; 310,000 tested, 1.3% active;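 active = compounds whose thallium flux B-score, printed positive for inhibition, exceeds three library SD while starting fluorescence stays within three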;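 note: channel opened by potassium depolarization with thallium stimulus after 20 min compound exposure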
Kir21 inh: Kir2.1 (mouse) channel inhibition. HEK293-Kir2.1, FluxOR thallium flux fluorescence; stronger effect = lower value. 310,000 tested, 0.85% active. P35561. B-score at 10 µM;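 active = fluorescence ratio B-score at or below minus 3 SD of library scores, with starting-brightness B-score within 2 SD, cut at about -4.2 in these data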;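 note: channel flux triggered by added potassium and thallium sulfate stimulus; B-score of peak minus minimum fluorescence over baseline after thallium stimulus; more negative B-score means stronger Kir2.1 block with less thallium influx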
KCNK9 inh: blocks the human KCNK9 two-pore domain potassium channel; HEK293 KCNK9, FluxOR thallium flux fluorescence; stronger effect = lower value; 310,000 tested, 1.2% active; B-score at 10 µM;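 active = ratio B-score over 3 SD below the library mean, with starting fluorescence within 5 SD of its mean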;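 note: negative B-score means less thallium flux so channel inhibition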
Target sequence (Q9NPC2 whole entry, looked up, the tested form may be a part): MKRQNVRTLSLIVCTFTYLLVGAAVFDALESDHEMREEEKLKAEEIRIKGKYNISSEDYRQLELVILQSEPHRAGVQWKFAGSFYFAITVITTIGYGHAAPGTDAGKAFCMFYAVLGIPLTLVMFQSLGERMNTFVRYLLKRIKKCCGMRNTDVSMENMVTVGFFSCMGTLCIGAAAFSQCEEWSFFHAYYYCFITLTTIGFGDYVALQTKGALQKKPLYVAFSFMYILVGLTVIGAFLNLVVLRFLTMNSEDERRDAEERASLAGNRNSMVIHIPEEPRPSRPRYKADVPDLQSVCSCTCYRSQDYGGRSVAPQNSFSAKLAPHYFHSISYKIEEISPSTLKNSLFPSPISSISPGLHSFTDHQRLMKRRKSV
hERG rescue: hERG (human) protection from proarrhythmic block. Q12809. CHO-hERG, FluxOR thallium flux, dofetilide IC70 present. activation (rescue from dofetilide block), less the hit threshold, % at 10 µM. 310,000 tested, 0.51% active;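 active = activation above the mean of controls blocked by dofetilide plus 5 SD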;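 note: thallium influx through hERG after potassium depolarization seen as dye fluorescence rise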
KCNK3 block: human KCNK3 channel inhibition, primary screen; O14649; CHO-KCNK3 thallium flux, FluxOR fluorescence; stronger effect = lower value; B-score at 10 µM; 340,000 tested, 0.84% active;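 active = B-score under library mean minus 4 SD, starting fluorescence ratio at most library mean plus 5 SD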;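 note: more negative B-score means stronger inhibition of thallium flux through KCNK3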
Target sequence (O14649 whole entry, looked up): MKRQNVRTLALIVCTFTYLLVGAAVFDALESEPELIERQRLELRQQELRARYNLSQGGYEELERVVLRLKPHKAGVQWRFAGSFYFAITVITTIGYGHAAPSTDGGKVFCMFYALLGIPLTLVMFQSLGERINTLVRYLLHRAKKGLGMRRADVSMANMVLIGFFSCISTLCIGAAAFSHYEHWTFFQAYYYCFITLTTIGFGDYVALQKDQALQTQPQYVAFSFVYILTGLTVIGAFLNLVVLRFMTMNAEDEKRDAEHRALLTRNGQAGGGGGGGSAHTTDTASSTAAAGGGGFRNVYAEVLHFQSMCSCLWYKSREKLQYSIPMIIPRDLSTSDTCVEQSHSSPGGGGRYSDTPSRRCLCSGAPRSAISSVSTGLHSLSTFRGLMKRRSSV
KCNQ1 pot: potentiates or activates the human KCNQ1 potassium channel | P51787 | CHO-K1 KCNQ1, thallium flux FluxOR fluorescence; stronger effect = higher value | B-score at 10 µM | 310,000 tested, 0.35% active;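 active = fluorescence ratio B-score, a plate-corrected score, at least three library SD, with initial intensity B-score within 5 SD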
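Assay system: stable KCNQ1 CHO-K1 line; medium: assay buffer, equal DMSO in all wells; timing: 90 min dye loading and 20 min compound exposure, both at room temperature; technique: kinetic FluxOR thallium fluorescence, 10-s 1-Hz baseline, 110-s post-stimulus read; read-out basis: B score of baseline-normalized fluorescence ratio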
KCNK9 inh conf: confirmation of human KCNK9 potassium channel inhibitors; inhibition, % at 10 µM; 4,900 tested, 43% active; HEK293 KCNK9 cells, FluxOR thallium flux fluorescence; shares compounds with KCNK9 inh;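 active = thallium signal inhibited by more than 5 SD of the compound-free buffer control wells, on both duplicate plates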;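 note: 0% = assay buffer control wells without compound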
Kir2-1 spec: mouse Kir2.1 off-target activity of KCNK9 modulators. shares compounds with KCNK9 inh. AID 492993. inhibition, % at 10 µM. Kir2.1 cells, FluxOR thallium flux fluorescence. 4,900 tested, 4% active;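 active = thallium signal drop more than 5 SD beyond the mean of the no-compound control wells, seen in both duplicate plates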;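 note: signal is fluorescence rise after thallium addition divided by baseline fluorescence; plate controls were assay buffer only for no effect and full block by chlorpromazine control for full effect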
HEK293 Tl ctr: second counter-screen for KCNK9 modulators: effect in non-induced cells | shares compounds with KCNK9 inh | AID 492997 | inhibition, % at 10 µM | non-induced KCNK9-HEK293, FluxOR thallium flux | 4,900 tested, 40% active;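 active = thallium signal drop beyond 5 SD of the untreated control mean, on both duplicate plates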;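 note: plate controls were buffer only IC0 wells for no effect and SID17386958 at its maximal inhibitory level for full effect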
KCNK3 confirm: human KCNK3 channel inhibition, confirmation assay | 2,400 tested, 99% active | shares compounds with KCNK3 block | ratio percent of control, % at 10 µM | AID 651638 | CHO-KCNK3 thallium flux, FluxOR fluorescence; 0% buffer, 100% carvedilol maximal block;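 active = ratio percent of control, averaged over triplicates, above buffer control mean plus 5 SD, cut at about 64% in these data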;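 note: ratio is the fluorescence rise from min to max over baseline after thallium stimulus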
KCNK3 noninduced: KCNK3 inhibitor counter-screen hit in non-induced cells | shares compounds with KCNK3 block | non-induced KCNK3 parental cells, FluxOR thallium flux; stronger effect = lower value | thallium flux ratio (lower = more inhibition) at 10 µM | 2,400 tested, 40% active | AID 651747;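 active = thallium flux ratio, averaged over three wells, more than 5 SD below the buffer control mean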;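 note: host cells are CHO cells without KCNK3 induction; ratio is peak minus trough fluorescence over baseline then normalized to buffer controls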
Numbers without * were called inactive; i = inactive; · = not tested or not shown.

SMILES	KCNQ1 block	Kir21 inh	KCNK9 inh	hERG rescue	KCNK3 block	KCNQ1 pot	KCNK3 confirm	KCNK3 noninduced	others
O=C(CN1C(=O)S/C(=C\C=C\c2ccccc2)C1=O)Nc1ccccc1C(=O)O	i	0.3	i	-6.6	i	i	·	·	KCNK9 inh conf=i;Kir2-1 spec=i;HEK293 Tl ctr=i
C=CCC(c1ccccc1F)N(CCN1CCOCC1)C(=O)Nc1cccc(Cl)c1 (stereo not drawn)	i	-0.26	-12.9*	-14.4	-8.94*	i	127.3*	0.14*	KCNK9 inh conf=57.0%*;Kir2-1 spec=i;HEK293 Tl ctr=39.5%*
COc1ccccc1OCC(=O)Nc1cccc(-c2nnc(-c3ccco3)o2)c1	i	0.72	-8.6*	-25.0	-10.2*	i	102.7*	i	KCNK9 inh conf=31.0%*;Kir2-1 spec=i;HEK293 Tl ctr=i
Cc1cccc2sc(N(CCN(C)C)C(=O)c3cc(Cl)sc3Cl)nc12	i	0.04	i	-10.4	i	i	·	·	KCNK9 inh conf=i;Kir2-1 spec=i;HEK293 Tl ctr=i
N#C/C(=C/c1ccc(Sc2nc3ccccc3[nH]2)o1)c1cccc(F)c1	13*	0.68	i	-15.3	-9.76*	i	122.0*	i	KCNK9 inh conf=i;Kir2-1 spec=i;HEK293 Tl ctr=i
Cc1ccccc1CN(C)C(C)C(=O)Nc1ccccc1F (stereo not drawn)	i	0.14	-13.9*	-10.0	-11*	i	114.0*	i	KCNK9 inh conf=58.5%*;Kir2-1 spec=i;HEK293 Tl ctr=43.5%*
CCCc1cc(C(=O)Cc2ccc(F)cc2)c(O)cc1O	i	-1.64	-10.3*	-24.7	-8.79*	i	107.7*	i	KCNK9 inh conf=60.5%*;Kir2-1 spec=i;HEK293 Tl ctr=37.5%*
COc1cc(/C=C2\C(=N)N3N=C(S(C)(=O)=O)SC3=NC2=O)ccc1OCCOc1ccc(C)cc1	10*	0.01	i	0.1	-9.06*	i	75.3*	0.158*	KCNK9 inh conf=i;Kir2-1 spec=i;HEK293 Tl ctr=i
Cc1cc2nc(-c3cccc(NC(=O)c4ccc(Br)o4)c3)oc2cc1C	i	0.32	-9.83*	-9.1	-9.51*	i	121.0*	0.143*	KCNK9 inh conf=37.5%*;Kir2-1 spec=i;HEK293 Tl ctr=i
Cc1ccc(OCC(=O)Nc2ccccc2N2CCCC2)c(C)c1	i	-0.23	i	-8.6	i	i	·	·
COc1ccc(C(=O)C2CCCN(C(=O)c3cccs3)C2)cc1F (stereo not drawn)	i	-1.29	i	-12.8	i	i	·	·	KCNK9 inh conf=i;Kir2-1 spec=i;HEK293 Tl ctr=i
COc1ccc(CSc2nc(C)cc(C)c2S(C)(=O)=O)cc1	i	-3.6	-10.9*	-4.0	-10.7*	i	111.3*	i	KCNK9 inh conf=39.5%*;Kir2-1 spec=i;HEK293 Tl ctr=34.0%*
CCNC(=S)N/N=C/c1ccc(F)cc1	i	1.55	i	-12.1	·	i	·	·
CCn1ncc(Br)c1C(=O)Nc1ccc(C(C)C)cc1	i	1.49	i	-3.7	i	i	·	·
CC(C)C(=O)N1CCN(c2ccccc2NC(=O)c2ccc(C#N)cc2F)CC1	i	-1.13	i	-19.8	i	i	·	·	KCNK9 inh conf=i;Kir2-1 spec=i;HEK293 Tl ctr=i
COc1ccc(N2CCN(S(=O)(=O)c3ccc4c(c3)NC(=O)CC(=O)N4)CC2)cc1	i	-0.37	i	-12.4	i	i	·	·
CCOC(=O)c1ccc(NC(=O)COc2ccccc2CNCCc2ccccc2)cc1	11*	-3.72	-8.15*	-25.2	-11.9*	i	103.7*	i	KCNK9 inh conf=30.0%*;Kir2-1 spec=i;HEK293 Tl ctr=i
COC(=O)C(C)N(C(=O)c1ccc(C(=O)c2ccccc2)cc1)c1c(C)cccc1C (stereo not drawn)	i	-2.79	-8.97*	-3.6	-11.2*	i	92.0*	i	KCNK9 inh conf=40.0%*;Kir2-1 spec=i;HEK293 Tl ctr=34.5%*
COc1ccc(C(=O)C2CCCN(C(=O)c3cccc(Cn4cccn4)c3)C2)cc1F (stereo not drawn)	i	-1.16	i	-15.2	i	i	·	·	KCNK9 inh conf=i;Kir2-1 spec=i;HEK293 Tl ctr=i
CC(C(=O)Nc1ncc([N+](=O)[O-])s1)N1C(=O)c2ccccc2S1(=O)=O (stereo not drawn)	i	-0.59	i	-19.0	i	i	·	·
Cc1nc2ccc(NS(=O)(=O)c3cccc([N+](=O)[O-])c3)cc2s1	·	·	·	·	i	·	·	·
CC1(C)N=C(N)N=C(N)N1c1cccc(C#N)c1	·	·	·	·	i	·	·	·
COc1cc(CNCCN2CCOCC2)ccc1OCc1ccc(Cl)cc1	i	0.39	i	-9.2	i	i	·	·
O=C(O)c1cc([N+](=O)[O-])ccc1N1CCCCC1	i	-0.41	i	-3.3	i	i	·	·
CCOC(=O)C(CCCOc1cccc(CC)c1)C(=O)OCC	i	-0.47	i	-4.9	-10.2*	i	107.7*	i	KCNK9 inh conf=i;Kir2-1 spec=i;HEK293 Tl ctr=i
SMILES	KCNQ1 block	Kir21 inh	KCNK9 inh	hERG rescue	KCNK3 block	KCNQ1 pot	KCNK3 confirm	KCNK3 noninduced	others
O=C(Nc1ccc(Cl)cn1)c1ccccc1SCc1ccccc1	i	0.11	-15.1*	-6.0	-10.9*	i	128.3*	0.152*	KCNK9 inh conf=77.5%*;Kir2-1 spec=i;HEK293 Tl ctr=47.0%*
CCOC(=O)C1CCN(C(c2cccnc2)c2c(NC(=O)c3ccco3)sc(C)c2C)CC1 (stereo not drawn)	i	-0.09	-18.6*	-17.4	-10.7*	i	136.3*	0.114*	KCNK9 inh conf=66.5%*;Kir2-1 spec=i;HEK293 Tl ctr=40.0%*
CSc1ccc(Cl)c(C(=O)NCCOc2cc(C(C)C)ccc2C)c1	i	1.75	-20.5*	-10.2	-10.4*	i	128.3*	0.129*	KCNK9 inh conf=71.5%*;Kir2-1 spec=i;HEK293 Tl ctr=37.5%*
CCOC(=O)C1=C(CSc2nc(CC)c(C)cc2C#N)OC(N)=C(C#N)C1c1ccc(OC)cc1 (stereo not drawn)	i	0.86	-9.72*	-9.3	-9.18*	i	112.0*	0.152*	KCNK9 inh conf=54.5%*;Kir2-1 spec=i;HEK293 Tl ctr=45.0%*
CC(C)CCNC(=O)c1c(CSc2ccc(Cl)cc2)noc1C(=O)NCc1ccccc1	i	0.94	i	-6.5	i	i	·	·	KCNK9 inh conf=i;Kir2-1 spec=i;HEK293 Tl ctr=i
O=C(Nc1ccc(Br)cc1)/C(=C/c1cccc([N+](=O)[O-])c1)NC(=O)C1CCCCC1	i	-0.34	-9.65*	-2.3	-9.44*	i	107.3*	0.148*	KCNK9 inh conf=50.0%*;Kir2-1 spec=i;HEK293 Tl ctr=34.5%*
OCC1(Cc2ccccc2C(F)(F)F)CCN(Cc2ccc3c(c2)CCO3)CC1	i	-2.74	i	-10.2	i	i	·	·	KCNK9 inh conf=i;Kir2-1 spec=i;HEK293 Tl ctr=i
CCOC(=O)c1c(NC(=O)Cn2c(C)nc3ccccc32)sc2c1CCC2	i	0.5	i	-16.9	-9.36*	i	102.0*	i
COc1cccc(CN2CCN(C(=O)c3cc(-c4ccncc4)nc4ccc(C)cc34)CC2)c1	i	-0.73	i	-36.0	i	i	·	·
COc1ccc(CCNC(=O)c2c([S-])n(-c3ccc(C)cc3)c3cccc[n+]23)cc1	i	0.18	i	-24.1	i	i	·	·	KCNK9 inh conf=i;Kir2-1 spec=i;HEK293 Tl ctr=i
